Laboratory results published in ChEMBL document CHEMBL1145462, “In vivo pharmacodynamic activity of the glycopeptide dalbavancin” (Antimicrob Agents Chemother, 2007).
Values after ≈ are worked out from the molar mass of the structure shown.

Experiments:
[1] = test system: Streptococcus pneumoniae; assay: Bactericidal activity against penicillin-susceptible Streptococcus pneumoniae ATCC 10813 infected neutropenic Swiss ICR mouse thigh infection model assessed as drug level causing 1-log reduction of bacterial count at 0.71 mg/kg, ip dosed every 72 hrs; assay type: functional; conditions: route intraperitoneal
Outline: (§1)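 Neutropenic mice (cyclophosphamide ip 150 mg/kg day −4, 100 mg/kg day −1, then every 48 h) received 0.1 ml log-phase inoculum per thigh under halothane. Intraperitoneal dalbavancin started 2 h later and was given for 6 days at q12h, q24h, q36h or q72h, two mice per regimen. Thigh CFU were counted at 144 h. Endpoint doses relative to start-of-therapy counts came from Hill-model nonlinear regression and are expressed per 24 h.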

[2] = test system: Streptococcus pneumoniae; assay: AUC/MIC ratio of Streptococcus pneumoniae ATCC 10813 infected neutropenic mouse thigh infection model at 0.77 mg/kg, ip administered every 72 hrs by 1-log killing experiment; assay type: functional; conditions: route intraperitoneal
[3] = test system: Staphylococcus aureus; assay: AUC/MBC ratio of Staphylococcus aureus 33591 infected neutropenic mouse thigh infection model at 74 mg/kg, ip administered every 72 hrs by static effect experiment; assay type: functional; conditions: route intraperitoneal
[4] = test system: Streptococcus pneumoniae; assay: AUC/MIC ratio of Streptococcus pneumoniae ATCC 10813 infected neutropenic mouse thigh infection model at 1.75 mg/kg, ip administered every 24 hrs by 2-log killing experiment; assay type: functional; conditions: route intraperitoneal
[5] = test system: Streptococcus pneumoniae; assay: AUC/MIC ratio of Streptococcus pneumoniae ATCC 10813 infected neutropenic mouse thigh infection model at 1.34 mg/kg, ip administered every 24 hrs by static effect experiment; assay type: functional; conditions: route intraperitoneal
[6] = test system: Staphylococcus aureus; assay: Antibacterial activity against Staphylococcus aureus ATCC 25923 in presence of 95% mouse serum; assay type: functional
Outline: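 MIC determined in broth, heat-treated (100°C, 30 min) 95% mouse serum, and 95% mouse serum ultrafiltrate, using arithmetic dilutions of 0.02 mg/liter per tube. Protein binding estimated as (MIC in 95% serum − MIC in ultrafiltrate)/MIC in 95% serum.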

[7] = test system: Streptococcus pneumoniae; assay: Bactericidal activity against penicillin-susceptible Streptococcus pneumoniae ATCC 10813 infected neutropenic Swiss ICR mouse thigh infection model assessed as drug level causing 2-log reduction of bacterial count at 0.71 mg/kg, ip dosed every 72 hrs; assay type: functional; conditions: route intraperitoneal; outline: as §1
[8] = Half life in bacterial pathogen-infected neutropenic Swiss ICR mouse thigh infection model at 20 mg/kg, ip; assay type: ADME, organism-based; set-up: dose 20 mg/kg, route intraperitoneal; conditions: in vivo
Outline: (§2)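 Thigh-infected neutropenic mice received single intraperitoneal doses (2.5, 5, 10, 20, 40, 80 mg/kg; 0.2 ml/dose). Blood was drawn by retroorbital aspiration from groups of three mice at 0.5, 1, 2, 4, 6, 24, 48, 72 and 96 h. Plasma levels were measured by microbiologic assay with Bacillus subtilis (detection limit 0.10 mg/liter). Noncompartmental analysis was used: half-life by linear least-squares regression, AUC by trapezoidal rule.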

[9] = test system: Streptococcus pneumoniae; assay: AUC/MIC ratio of Streptococcus pneumoniae 1329 infected neutropenic mouse thigh infection model at 0.90 mg/kg, ip administered every 24 hrs by static effect experiment; assay type: functional; conditions: dose 0.9 mg/kg; route intraperitoneal
[10] = Half life in bacterial pathogen-infected neutropenic Swiss ICR mouse thigh infection model at 5 mg/kg, ip; assay type: ADME, organism-based; set-up: dose 5 mg/kg, route intraperitoneal; conditions: in vivo; outline: as §2
[11] = test system: Staphylococcus aureus; assay: AUC/MBC ratio of Staphylococcus aureus Smith infected neutropenic mouse thigh infection model at 59 mg/kg, ip administered every 72 hrs by static effect experiment; assay type: functional; conditions: route intraperitoneal
[12] = test system: Streptococcus pneumoniae; assay: AUC/MIC ratio of Streptococcus pneumoniae 1325 infected neutropenic mouse thigh infection model at 1.73 mg/kg, ip administered every 24 hrs by 2-log killing experiment; assay type: functional; conditions: route intraperitoneal
[13] = test system: Staphylococcus aureus; assay: AUC/MIC ratio of Staphylococcus aureus 307109 infected neutropenic mouse thigh infection model at 34 mg/kg, ip administered every 72 hrs by 1-log killing experiment; assay type: functional; conditions: route intraperitoneal
[14] = test system: Staphylococcus aureus; assay: AUC/MBC ratio of methicillin-resistant Staphylococcus aureus infected neutropenic mouse thigh infection model at 62 mg/kg, ip administered every 72 hrs by 1-log killing experiment; assay type: functional; conditions: route intraperitoneal
[15] = Half life in bacterial pathogen-infected neutropenic Swiss ICR mouse thigh infection model at 10 mg/kg, ip; assay type: ADME, organism-based; set-up: dose 10 mg/kg, route intraperitoneal; conditions: in vivo; outline: as §2
[16] = test system: Staphylococcus aureus; assay: AUC/MIC ratio of Staphylococcus aureus ATCC 25923 infected neutropenic mouse thigh infection model at 51.2 mg/kg, ip administered every 24 hrs by 1-log killing experiment; assay type: functional; conditions: route intraperitoneal
[17] = test system: Staphylococcus aureus; assay: AUC/MIC ratio of methicillin-resistant Staphylococcus aureus infected neutropenic mouse thigh infection model at 43 mg/kg, ip administered every 72 hrs by static effect experiment; assay type: functional; conditions: route intraperitoneal
[18] = test system: Staphylococcus aureus; assay: Bactericidal activity against […] Staphylococcus aureus ATCC 29213 infected neutropenic Swiss ICR mouse thigh infection model assessed as drug level causing 2-log reduction of bacterial count at 10 mg/kg, ip dosed every 72 hrs; assay type: functional; conditions: route intraperitoneal
[19] = test system: Staphylococcus aureus; assay: AUC/MBC ratio of Staphylococcus aureus 33591 infected neutropenic mouse thigh infection model at 114 mg/kg, ip administered every 72 hrs by 2-log killing experiment; assay type: functional; conditions: route intraperitoneal
[20] = Half life in bacterial pathogen-infected neutropenic Swiss ICR mouse thigh infection model at 40 mg/kg, ip; assay type: ADME, organism-based; set-up: dose 40 mg/kg, route intraperitoneal; conditions: in vivo; outline: as §2
[21] = test system: Streptococcus pneumoniae; assay: Bactericidal activity in Streptococcus pneumoniae ATCC 10813 infected non-neutropenic mouse thigh infection model assessed as drug level causing 1-log reduction of bacterial count at 2.03 mg/kg/6days; assay type: functional
[22] = test system: Staphylococcus aureus; assay: AUC/MBC ratio of Staphylococcus aureus ATCC 25923 infected neutropenic mouse thigh infection model at 42.7 mg/kg, ip administered every 24 hrs by static effect experiment; assay type: functional; conditions: route intraperitoneal
[23] = test system: Staphylococcus aureus; assay: AUC/MIC ratio of Staphylococcus aureus 33591 infected neutropenic mouse thigh infection model at 27.7 mg/kg, ip administered every 24 hrs by 1-log killing experiment; assay type: functional; conditions: route intraperitoneal
[24] = test system: Streptococcus pneumoniae; assay: Antibacterial activity against Streptococcus pneumoniae 1329 by microdilution method; assay type: functional
Outline: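 MIC and MBC were determined by CLSI broth microdilution, in duplicate on at least two occasions. Staphylococci were grown in Mueller-Hinton broth and agar; pneumococci were plated on sheep blood agar.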

[25] = test system: Streptococcus pneumoniae; assay: AUC/MIC ratio of Streptococcus pneumoniae 1329 infected neutropenic mouse thigh infection model at 1.18 mg/kg, ip administered every 24 hrs by 1-log killing experiment; assay type: functional; conditions: route intraperitoneal
[26] = test system: Streptococcus pneumoniae; assay: Bactericidal activity in Streptococcus pneumoniae ATCC 10813 infected neutropenic mouse thigh infection model assessed as drug level causing 1-log reduction of bacterial count at 4.13 mg/kg/6days; assay type: functional
[27] = test system: Staphylococcus aureus; assay: AUC/MBC ratio of methicillin-resistant Staphylococcus aureus infected neutropenic mouse thigh infection model at 53.5 mg/kg, ip administered every 24 hrs by 2-log killing experiment; assay type: functional; conditions: route intraperitoneal
[28] = test system: Streptococcus pneumoniae; assay: AUC/MIC ratio of Streptococcus pneumoniae 1396 infected neutropenic mouse thigh infection model at 0.69 mg/kg, ip administered every 72 hrs by 2-log killing experiment; conditions: route intraperitoneal
[29] = test system: Staphylococcus aureus; assay: AUC/MIC ratio of methicillin-resistant Staphylococcus aureus infected neutropenic mouse thigh infection model at 53.5 mg/kg, ip administered every 24 hrs by 2-log killing experiment; assay type: functional; conditions: route intraperitoneal

In the case of `CN[C@H]1C(=O)N[C@@H]2Cc3ccc(cc3)Oc3cc4cc(c3O[C@@H]3O[C@H](C(=O)O)[C@@H](O)[C@H](O)[C@H]3NC(=O)CCCCCCCCC(C)C)Oc3ccc(cc3Cl)[C@@H](O)[C@@H]3NC(=O)[C@H](NC(=O)[C@@H]4NC(=O)[C@@H](NC2=O)c2cc(cc(O)c2Cl)Oc2cc1ccc2O)c1ccc(O)c(c1)-c1c(O[C@H]2O[C@H](CO)[C@@H](O)[C@H](O)[C@@H]2O)cc(O)cc1[C@@H](C(=O)NCCCN(C)C)NC3=O` [DALBAVANCIN], the Activity [1] is reported as 0.77, the RatioAUC/MIC [2] is reported as 1.6 and the Ratio [3] is reported as 59. For the same molecule, the RatioAUC/MIC [4] was 9.9, the RatioAUC/MIC [5] was 7.5 and the MIC [6] was 32000 ng/mL. It also gave an Activity [7] of 0.82, a half-life [8] of 7.6 h and a RatioAUC/MIC [9] of 18. It also gave a half-life [10] of 9.6 h, a Ratio [11] of 46.1 and a RatioAUC/MIC [12] of 34.5. It also gave a RatioAUC/MIC [13] of 108, a Ratio [14] of 48.8 and a half-life [15] of 12.5 h. It also gave a RatioAUC/MIC [16] of 250, a RatioAUC/MIC [17] of 147 and an Activity [18] of 128. The Ratio [19] was 94, the half-life [20] was 10.4 h and the Activity [21] was 2.35. For the same molecule, the Ratio [22] was 52, the RatioAUC/MIC [23] was 121 and the MBC [24] was 8 ng/mL (≈ 4.4 nM). It also gave an MIC [24] of 8 ng/mL (≈ 4.4 nM), a RatioAUC/MIC [25] of 23.5 and an Activity [26] of 4.38. It also gave a Ratio [27] of 125, a RatioAUC/MIC [28] of 4.8 and a RatioAUC/MIC [29] of 519.
